Results published in ChEMBL document CHEMBL4364266, “Design, synthesis and biological evaluation of novel 2,3,4,9-tetrahydro-1H-pyrido[3,4-b]indole triazole derivatives as potent TRPV1 antagonists” (Eur J Med Chem, 2019).
Calls of active or inactive are those of the source.

Key:
[1] = molecular target: T1, Transient receptor potential cation channel subfamily V member 1 (Homo sapiens, UniProt Q8NER1); experiment: Antagonist activity at low pH-induced human recombinant TRPV1 expressed in CHO-K1 cells co-expressing aequorin at 50 uM incubated for 2.5 mins in presence of ATP followed by hydrochloride addition at pH 5 by luminescence assay relative to control; type: cell-based
T1 sequence (Q8NER1 whole entry): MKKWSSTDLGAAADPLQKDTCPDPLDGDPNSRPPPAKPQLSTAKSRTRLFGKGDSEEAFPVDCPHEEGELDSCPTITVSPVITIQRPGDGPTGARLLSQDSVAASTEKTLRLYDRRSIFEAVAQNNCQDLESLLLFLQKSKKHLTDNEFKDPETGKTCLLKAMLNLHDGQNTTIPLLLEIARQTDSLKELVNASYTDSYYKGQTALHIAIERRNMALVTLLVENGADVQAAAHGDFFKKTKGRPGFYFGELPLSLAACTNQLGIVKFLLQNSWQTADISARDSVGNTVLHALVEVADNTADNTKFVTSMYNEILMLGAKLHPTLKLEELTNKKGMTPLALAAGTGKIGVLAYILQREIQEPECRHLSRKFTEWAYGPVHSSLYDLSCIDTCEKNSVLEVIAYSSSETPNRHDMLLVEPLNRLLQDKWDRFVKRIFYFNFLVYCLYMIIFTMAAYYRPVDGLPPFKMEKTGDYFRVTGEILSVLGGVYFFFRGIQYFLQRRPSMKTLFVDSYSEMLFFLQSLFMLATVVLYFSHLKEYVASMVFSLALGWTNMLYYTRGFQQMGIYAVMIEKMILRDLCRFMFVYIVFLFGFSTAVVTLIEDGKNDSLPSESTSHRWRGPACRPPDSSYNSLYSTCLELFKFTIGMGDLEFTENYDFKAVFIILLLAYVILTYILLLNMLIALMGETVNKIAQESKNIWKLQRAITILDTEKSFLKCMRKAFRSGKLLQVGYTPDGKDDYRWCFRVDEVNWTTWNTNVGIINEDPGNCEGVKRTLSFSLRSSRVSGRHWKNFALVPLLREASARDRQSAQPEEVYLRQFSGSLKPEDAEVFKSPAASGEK
In short: (§1)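 Aequorin cells expressing recombinant human TRPV1 were loaded with coelenterazine for 4 h in the dark. Assay buffer was DMEM-F12 with 15 mM HEPES (pH 7.0) and 0.1% BSA. Cells were added to compound and incubated 2.5 min, then challenged with capsaicin or with HCl at pH 5.0, and luminescence was read at once. Digitonin (100 µM) and ATP (50 µM) served as reference blanks. Mean ± SEM of at least three experiments.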

Mus musculus [2] = experiment: Antinociceptive activity in KM mouse model of thermal-induced nociception assessed as increase in latency to tail withdrawal at 1 to 10 mg/kg, po administered as single dose pretreated for 30 mins; type: functional, organism-based
Mus musculus [3] = experiment: Antinociceptive activity in KM mouse model of acetic acid induced pain assessed as suppression of writhes at 1 to 10 mg/kg, po administered as single dose pretreated for 30 mins followed by acetic acid challenge and measured for 15 mins; type: functional, organism-based
Mus musculus [4] = experiment: Antinociceptive activity in KM mouse model of thermal-induced nociception assessed as increase in latency to tail withdrawal at 30 mg/kg, po administered as single dose pretreated for 30 mins; type: functional, organism-based
In short: (§2)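 Male KM mice (18-22 g, n = 6 per group) received 30 mg/kg intragastrically as a suspension in 0.5% CMC-Na, 30 min before testing. Capsaicin test: 20 µL capsaicin injected s.c. into the dorsal right hind paw, with paw licking time summed over 5 min. Writhing test: 0.6% acetic acid given i.p. at 0.1 mL/10 g, with writhes counted for 15 min. Tail-flick test: 12 s cut-off.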

[5] = molecular target: T1, Transient receptor potential cation channel subfamily V member 1; experiment: Antagonist activity at capsaicin-induced human recombinant TRPV1 expressed in CHO-K1 cells co-expressing aequorin incubated for 2.5 mins in presence of ATP followed by capsaicin addition by luminescence assay; type: cell-based; in short: as §1
Mus musculus [6] = experiment: Antinociceptive activity in KM mouse model of acetic acid induced pain assessed as suppression of writhes at 30 mg/kg, po administered as single dose pretreated for 30 mins followed by acetic acid challenge and measured for 15 mins; type: functional, organism-based; in short: as §2
Mus musculus [7] = experiment: Antinociceptive activity in KM mouse model of capsaicin-induced pain assessed as reduction in paw licking time at 30 mg/kg, po administered as single dose pretreated for 30 mins followed by capsaicin challenge and measured for 5 mins; type: functional, organism-based; in short: as §2
Mus musculus [8] = experiment: Effect on body temperature in KM mouse assessed as increase in rectal temperature at 30 mg/kg, po administered as single dose measured every 30 mins for 60 mins by electric probe thermometer; type: functional, organism-based
In short: (§3)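 Male KM mice (n = 6) were dosed intragastrically with 30 mg/kg in 0.5% CMC-Na, or with vehicle. Body temperature was taken with an electric probe thermometer at 0, 30, 60, 90 and 120 min after dosing. Results given as temperature or as the change from 0 min, mean ± SEM, with Dunnett's test against vehicle.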

Mus musculus [9] = experiment: Antinociceptive activity in KM mouse model of capsaicin-induced pain assessed as reduction in paw licking time at 1 to 10 mg/kg, po administered as single dose pretreated for 30 mins followed by capsaicin challenge and measured for 5 mins; type: functional, organism-based
[10] = Absorption rate constant in Sprague-Dawley rat at 10 mg/kg, po measured up to 12 hrs by UPLC-QTOF/MS analysis; type: ADME, organism-based; details: in vivo
In short: (§4)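 Male Sprague-Dawley rats (220-250 g, n = 3), jugular vein cannulated 1 day before dosing and fasted overnight. Given 10 mg/kg by oral gavage as a suspension in 0.5% sodium carboxymethyl cellulose. Jugular blood drawn at 0.25, 0.5, 1, 2, 4, 6, 8 and 12 h into heparin tubes. Plasma deproteinized with acetonitrile and analysed by UPLC-QTOF/MS. Parameters from a one-compartment model.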

[11] = Elimination rate constant in Sprague-Dawley rat at 10 mg/kg, po measured up to 12 hrs by UPLC-QTOF/MS analysis; type: ADME, organism-based; details: in vivo; in short: as §4
[12] = Volume of distribution in Sprague-Dawley rat at 10 mg/kg, po measured up to 12 hrs by UPLC-QTOF/MS analysis; type: ADME, organism-based; details: in vivo; in short: as §4
[13] = Mean residence time in Sprague-Dawley rat at 10 mg/kg, po measured up to 12 hrs by UPLC-QTOF/MS analysis; type: ADME, organism-based; details: in vivo; in short: as §4
[14] = Cmax in Sprague-Dawley rat at 10 mg/kg, po measured up to 12 hrs by UPLC-QTOF/MS analysis; type: ADME, organism-based; parameters: dose 10 mg/kg, route oral; details: in vivo; in short: as §4
[15] = Elimination half-life in Sprague-Dawley rat at 10 mg/kg, po measured up to 12 hrs by UPLC-QTOF/MS analysis; type: ADME, organism-based; details: in vivo, read-out: beta t1/2 (converted); in short: as §4
[16] = Clearance in Sprague-Dawley rat at 10 mg/kg, po measured up to 12 hrs by UPLC-QTOF/MS analysis; type: ADME, organism-based; details: in vivo; in short: as §4
Mus musculus [17] = experiment: Effect on body temperature in KM mouse assessed as increase in rectal temperature at 30 mg/kg, po administered as single dose measured every 30 mins for 120 mins by electric probe thermometer; type: functional, organism-based; in short: as §3
[18] = AUC (0 to infinity) in Sprague-Dawley rat at 10 mg/kg, po measured up to 12 hrs by UPLC-QTOF/MS analysis; type: ADME, organism-based; parameters: dose 10 mg/kg, route oral, time infinity; details: in vivo; in short: as §4
[19] = Tmax in Sprague-Dawley rat at 10 mg/kg, po measured up to 12 hrs by UPLC-QTOF/MS analysis; type: ADME, organism-based; details: in vivo; in short: as §4

Cc1ccc(-n2cc(CN3CCc4c([nH]c5ccccc45)C3)nn2)cc1Cl
inhibition [1]: 48%

Cc1cc(C)nc(-n2cc(CN3CCc4c([nH]c5ccccc45)C3)nn2)c1
inhibition [1]: 13%

Clc1ccc(-n2cc(CN3CCc4cc(Cl)ccc43)nn2)cc1
inhibition [1]: 34%

O=[N+]([O-])c1ccc(-n2cc(CN3CCc4c([nH]c5ccccc45)C3)nn2)cc1
Activity (Mus musculus [2]): inactive | Activity (Mus musculus [3]): inactive | Activity (Mus musculus [4]): Active | IC50 [5]: 0.121 µM | inhibition [1]: 86% | Activity (Mus musculus [6]): Active | Activity (Mus musculus [7]): Active | Activity (Mus musculus [8]): Active | Activity (Mus musculus [9]): inactive

FC(F)(F)c1ccccc1-n1cc(CN2CCc3ccccc32)nn1
IC50 [5]: 4.94 µM | inhibition [1]: 55%

FC(F)(F)c1ccc(-n2cc(CN3CCc4c([nH]c5ccccc45)C3)nn2)cc1
IC50 [5]: 0.204 µM | inhibition [1]: 79%

Clc1ccc(-n2cc(CN3CCc4ccccc43)nn2)cc1
IC50 [5]: 12.6 µM | inhibition [1]: 42%

Fc1ccc2c(c1)CCN2Cc1cn(-c2ccc(Cl)cc2)nn1
inhibition [1]: 12%

O=[N+]([O-])c1ccccc1-n1cc(CN2CCc3c([nH]c4ccccc34)C2)nn1
Activity (Mus musculus [2]): inactive | Activity (Mus musculus [3]): inactive | Activity (Mus musculus [4]): Active | IC50 [5]: 0.108 µM | inhibition [1]: 85% | Activity (Mus musculus [6]): Active | Activity (Mus musculus [7]): Active | Activity (Mus musculus [8]): Active | Activity (Mus musculus [9]): inactive

Clc1ncccc1-n1cc(CN2CCc3c([nH]c4ccccc34)C2)nn1
IC50 [5]: 3.49 µM | inhibition [1]: 72%

Fc1ccc(-n2cc(CN3CCc4c([nH]c5ccccc45)C3)nn2)cc1
IC50 [5]: 0.494 µM | inhibition [1]: 74%

Clc1ccc(-n2cc(CN3CCc4c([nH]c5ccccc45)C3)nn2)cc1
IC50 [5]: 0.495 µM | inhibition [1]: 73%

COc1ccccc1-n1cc(CN2CCc3c([nH]c4ccccc34)C2)nn1
IC50 [5]: 1.88 µM | inhibition [1]: 64%

Fc1cccc(-n2cc(CN3CCc4c([nH]c5ccccc45)C3)nn2)c1
IC50 [5]: 0.385 µM | inhibition [1]: 71%

CC(C)c1ccccc1-n1cc(CN2CCc3ccccc32)nn1
inhibition [1]: 39%

CC(C)(C)c1ccc(-n2cc(CN3CCc4ccccc43)nn2)cc1
IC50 [5]: 22.6 µM | inhibition [1]: 32%

COc1ccc(-n2cc(CN3CCc4c([nH]c5ccccc45)C3)nn2)cc1
IC50 [5]: 1.2 µM | inhibition [1]: 55%

c1cc(-n2cc(CN3CCc4c([nH]c5ccccc45)C3)nn2)c2ccncc2c1
IC50 [5]: 2.16 µM | inhibition [1]: 59%

CC(C)(C)c1ccc(-n2cc(CN3CCc4c([nH]c5ccccc45)C3)nn2)cc1
IC50 [5]: 1.22 µM | inhibition [1]: 61%

COc1ccc(-n2cc(CN3CCc4c([nH]c5ccccc45)C3)nn2)cc1OC
IC50 [5]: 1.12 µM | inhibition [1]: 74%

Clc1ccc(Cl)c(-n2cc(CN3CCc4c([nH]c5ccccc45)C3)nn2)c1
Activity (Mus musculus [2]): inactive | Activity (Mus musculus [3]): inactive | Activity (Mus musculus [4]): Active | IC50 [5]: 0.112 µM | inhibition [1]: 79% | Activity (Mus musculus [6]): Active | Activity (Mus musculus [7]): Active | Activity (Mus musculus [8]): Active | Activity (Mus musculus [9]): inactive

CC(C)c1cccc(-n2cc(CN3CCc4ccccc43)nn2)c1
inhibition [1]: 17%

Clc1ccc(-n2cc(CN3CCc4c([nH]c5ccccc45)C3)nn2)cc1Cl
IC50 [5]: 0.341 µM | inhibition [1]: 73%

O=[N+]([O-])c1cc(Cl)ccc1-n1cc(CN2CCc3c([nH]c4ccccc34)C2)nn1
IC50 [5]: 0.394 µM | inhibition [1]: 67%

Cc1cc(C)c(-n2cc(CN3CCc4c([nH]c5ccccc45)C3)nn2)c(C)c1
inhibition [1]: 13%

Fc1cccc(-n2cc(CN3CCc4ccccc43)nn2)c1
IC50 [5]: 19.4 µM | inhibition [1]: 35%

Clc1ccccc1-n1cc(CN2CCc3c([nH]c4ccccc34)C2)nn1
IC50 [5]: 0.243 µM | inhibition [1]: 64%

Cc1ccc(C)c(-n2cc(CN3CCc4c([nH]c5ccccc45)C3)nn2)c1
IC50 [5]: 1.54 µM | inhibition [1]: 67%

CC(C)(C)c1ccc(-n2cc(CN3CCc4cc(Cl)ccc43)nn2)cc1
IC50 [5]: 27.1 µM | inhibition [1]: 24%

c1ccc(-n2cc(CN3CCc4c([nH]c5ccccc45)C3)nn2)cc1
IC50 [5]: 0.314 µM | inhibition [1]: 68%

Fc1ccccc1-n1cc(CN2CCc3c([nH]c4ccccc34)C2)nn1
IC50 [5]: 0.232 µM | inhibition [1]: 57%

FC(F)(F)c1cccc(-n2cc(CN3CCc4c([nH]c5ccccc45)C3)nn2)c1
ka [10]: 0.77 h⁻¹ | k el at 12 h [11]: 0.000208 s⁻¹ | Activity (Mus musculus [2]): inactive | Activity (Mus musculus [3]): inactive | Vd [12]: 30.4 L/kg | MRT [13]: 2.64 h | Activity (Mus musculus [4]): Active | Cmax [14]: 123 ng/mL | half-life [15]: 0.9 h | IC50 [5]: 0.089 µM | CL/F [16]: 378 mL/min/kg | Activity (Mus musculus [17]): inactive | inhibition [1]: 62% | AUC(0-inf) [18]: 441 ng·h/mL | Activity (Mus musculus [6]): Active | Activity (Mus musculus [7]): Active | Tmax [19]: 1.3 h | Activity (Mus musculus [9]): inactive

CC(C)c1ccccc1-n1cc(CN2CCc3c([nH]c4ccccc34)C2)nn1
IC50 [5]: 2.53 µM | inhibition [1]: 67%

Cc1ccc(-n2cc(CN3CCc4c([nH]c5ccccc45)C3)nn2)c([N+](=O)[O-])c1
inhibition [1]: 71%

CC(C)c1cccc(-n2cc(CN3CCc4c([nH]c5ccccc45)C3)nn2)c1
IC50 [5]: 1.67 µM | inhibition [1]: 40%

Clc1cccc(-n2cc(CN3CCc4c([nH]c5ccccc45)C3)nn2)c1
IC50 [5]: 0.416 µM | inhibition [1]: 71%

Brc1ccc(-n2cc(CN3CCc4c([nH]c5ccccc45)C3)nn2)cc1
IC50 [5]: 0.788 µM | inhibition [1]: 78%
